Results: ChEMBL document CHEMBL1148749, “Targeting plague virulence factors: a combined machine learning method and multiple conformational virtual screening for the discovery of Yersinia protein kinase A inhibitors” (J Med Chem, 2007)
pIC50: −log10 of the molar value.

Columns and labels:
[1] = Inhibition of MAPK; parameters: species or system Homo sapiens
[2] = biological target: Protein kinase C (PKC); assay: Inhibition of PKC; parameters: species or system Homo sapiens
[3] = Inhibition of Yersinia sp. PKA
Procedure, shortened: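 YpkA kinase activity measured by radiological assay with enzyme at 0.15 μM; IC50 values determined from this assay.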

| SMILES | pIC50 [1] | IC50 [2] [µM] | pIC50 [3] |
| --- | --- | --- | --- |
| O=C1NC(=O)C(=Cc2ccc(Sc3ccc(Cl)cc3)c([N+](=O)[O-])c2)C(=O)N1 | 4.20 | > 200 | 5.23 |
| O=C1c2ccccc2C(=O)c2cc(S(=O)(=O)Nc3cccc([N+](=O)[O-])c3)ccc21 | < 3.70 | 165 | 4.70 |
| C=CCN1C(=O)NC(=O)/C(=C/c2ccc(-c3cc([N+](=O)[O-])ccc3Cl)o2)C1=O | 4.26 | 205.16 | 5.01 |
| O=C1Nc2ccc(Br)cc2/C1=C1/SC(=S)N(c2cccc(Cl)c2)C1=O | 5.61 | > 200 | 5.74 |
